Assay [1] is described as follows: inhibitors of TNFa-induced NFkB p65 translocation, primary screen, imaging, HUVEC, MLSMR starter and 10KST1 sets (AID 438;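 active = inhibition above 20% together with a positive visual image hit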;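 also: compound added about 3h40 before a 20 min TNFalpha stimulation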;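 as to inhibition: signal is the nuclear over cytoplasmic p65 intensity ratio per well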). The settings on record: HUVEC TNFa-induced p65 nuclear translocation; cell count: measured here: nuclei count (cytotoxicity indicator), at 2.08 µM; inhibition: at 2 µM, stronger effect = higher value, 0% TNFa-plus-vehicle, 100% no-TNFa wells.
A short description of assay [2]: reduction of polyQ htt aggregates in cells – imaging, exon1htt(103Q)mCFP cells, high-content imaging, primary screen (AID 483;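 active = visual image review flags a hit and inhibition of aggregation exceeds 20%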;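 also: compound exposure lasted 3 days before fixation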;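 as to nuclei count: percent of the per-plate median nuclei count of sample wells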). The settings on record: exon1htt(103Q)mCFP cell line, aggregate imaging, at 2 µM; inhibition of aggregation: stronger effect = higher value; nuclei count: measured here: cell count, toxicity.
A short description of assay [3]: endothelial E-selectin expression blockers – imaging, HUVEC, immunofluorescence, MLSMR starter and 10KST1 sets, primary screen (AID 487;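 active = visually confirmed hit in the image check and inhibition above 20%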;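 as to inhibition: signal is fraction of cell area covered by stained E-selectin grains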;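 as to nuclei count: 100% = median nuclei count of all wells on the same plate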). To be noted: HUVEC TNFalpha-induced E-selectin immunofluorescence imaging, at 2 µM; inhibition: stronger effect = higher value; nuclei count: measured here: cell number, toxicity.
In assay [4] the target is Voltage-gated potassium channel subunit beta-2 (Rattus norvegicus) (UniProt P62483). Description: inhibitors of rat Kvbeta2 reductase activity – biochemical, NADPH fluorescence, primary screen (AID 622;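 active = fluorescence slope higher than the sample average by over 3 SD, cut at about -0.22 in these data, passing the limit was not always enough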;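 also: slope of raw intensity against log time taken from 70 to 1610 s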). To be noted: recombinant KvBeta, 4-cyanobenzaldehyde reduction, at 10 µM, stronger effect = higher value.
Sequence of Voltage-gated potassium channel subunit beta-2 (Rattus norvegicus) (P62483 whole entry, looked up): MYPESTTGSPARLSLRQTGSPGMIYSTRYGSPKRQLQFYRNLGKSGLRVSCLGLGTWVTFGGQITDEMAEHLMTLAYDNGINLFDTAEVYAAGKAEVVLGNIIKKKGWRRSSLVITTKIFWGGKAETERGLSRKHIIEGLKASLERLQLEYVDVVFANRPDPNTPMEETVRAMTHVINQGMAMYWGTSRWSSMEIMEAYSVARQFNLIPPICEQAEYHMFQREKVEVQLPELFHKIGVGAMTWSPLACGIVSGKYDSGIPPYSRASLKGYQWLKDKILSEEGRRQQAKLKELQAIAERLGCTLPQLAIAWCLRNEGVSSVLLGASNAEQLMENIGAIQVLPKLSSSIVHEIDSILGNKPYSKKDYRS
The target is the same in assay [5]. Description: enhancers of rat Kvbeta2 NADPH turnover – biochemical, NADPH fluorescence, primary screen (AID 623;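 active = NADPH fluorescence slope more negative than the mean of all samples by about 3 SD, 99.7% confidence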;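 also: fluorescence intensity change per second fitted from 20 to 320 s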). The settings on record: Recombinant KvBeta, NADPH fluorescence decrease slope, 10 min; at 10 µM; stronger effect = lower value.
Assay [6] has as its target Muscarinic acetylcholine receptor M4 (Homo sapiens) (UniProt P08173). Description: M4-linked GIRK flux change, two-sided – cell-based, HEK293 M4/GIRK, thallium flux, BTC-AM, M4 allosteric agonist project, primary screen (AID 625;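 active = fluorescence slope after compound addition differing from the mean of all tested samples at 99.7% confidence, mostly higher but some lower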;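 also: thallium influx through GIRK channels coupled to M4 in HEK293 cells with BTC-AM dye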). To be noted: at 10 µM, actives lie on both sides. Summed up:
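Material – HEK293 cells with M4 receptor and GIRK channels · Buffer or medium – pH 7.3 thallium assay buffer · Doses – one dose, 10 µM final · Timing – cells overnight at 37 °C, BTC-AM loading 1 h, reads 2 min total · Measured by – kinetic fluorescence with BTC-AM dye · Controls – carbachol and DMSO controls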

A short description of assay [7]: blockers of RIG-like receptor reporter activation – cell-based, Sendai virus stimulus, luciferase, 10K MLSCN set, TLR/RLR signaling modifier project, primary screen (AID 602276;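 active = inhibition at or above 50% at 10 µM; inactive = inhibition below 50%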;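 also: firefly luciferase from ISG56 promoter only with Renilla not read in this screen; 0% = Sendai virus plus DMSO and 100% = medium plus DMSO without virus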). To be noted: HEK293 RL24 IRF3 luciferase reporter, at 10 µM, stronger effect = higher value.
Assay [8] is described as follows: TLR3 IRF3 reporter activation blockers – cell-based, poly I:C stimulus, luciferase, 10K MLSCN set, primary screen (AID 602277). To be noted: HEK293-TLR3 RL24 IRF3 luciferase reporter, at 10 µM, stronger effect = higher value.

Activity calls are given as the source filed them.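 The calls were made as follows, unless noted: active = inhibition of the reporter signal at or above 50%; inactive = inhibition below 50%.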

Sequence of Muscarinic acetylcholine receptor M4 (Homo sapiens) (P08173 whole entry, looked up): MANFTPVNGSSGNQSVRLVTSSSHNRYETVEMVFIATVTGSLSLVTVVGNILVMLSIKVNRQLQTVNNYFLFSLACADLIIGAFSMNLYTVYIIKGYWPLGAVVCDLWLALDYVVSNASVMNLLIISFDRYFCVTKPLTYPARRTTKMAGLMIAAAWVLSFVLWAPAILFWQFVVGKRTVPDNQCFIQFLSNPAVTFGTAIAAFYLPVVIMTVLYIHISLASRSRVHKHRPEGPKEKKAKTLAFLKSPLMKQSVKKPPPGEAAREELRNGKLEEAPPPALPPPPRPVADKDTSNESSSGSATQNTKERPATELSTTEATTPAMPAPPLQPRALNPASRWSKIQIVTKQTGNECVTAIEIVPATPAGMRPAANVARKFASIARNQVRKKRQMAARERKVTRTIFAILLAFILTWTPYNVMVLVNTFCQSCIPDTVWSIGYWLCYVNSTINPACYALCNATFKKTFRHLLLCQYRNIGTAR

On to `CN(Cc1nc(-c2ccncc2)no1)S(=O)(=O)c1ccc(Br)cc1`, for which the cell count in assay [1] was determined as 492. The inhibition in assay [1] is -9.3% (inactive); in assay [3] it was -56.8% (inactive); in assay [7], 4.91% (inactive); in assay [8], -6.05% (inactive). Besides, in assay [2], the inhibition of aggregation was -5.7% (inactive). For the same compound, the nuclei count in assay [2] was 108%; in assay [3] it was 194%. Also, the fluorescence slope is -0.589 (inactive) in assay [4] and 0.01 (inactive) in assay [6]. Besides, the NADPH fluorescence slope in assay [5] is -3.3e-05 (inactive).
Turning to `CCOC(=O)c1cc(-c2ccc(Cl)s2)nc2c1c(C)nn2C`, the cell count in assay [1] came to 473. For the same compound, the inhibition in assay [1] is -11% (inactive); in assay [3] it was -142% (inactive); in assay [7], 8.23% (inactive); in assay [8], -18.9% (inactive). Besides, the inhibition of aggregation in assay [2] was -13.7% (inactive). For the same compound, the results for the nuclei count in assay [2] and in assay [3] were 95% and 106%, respectively. The results for the fluorescence slope in assay [4] and in assay [6] were -0.494 (inactive) and 0.00338 (inactive), respectively. Further, the NADPH fluorescence slope in assay [5] was -1.5e-05 (inactive).
In the case of `N/C(Cn1nnc(-c2ccccc2)n1)=N\O`, the cell count in assay [1] was 707. In addition, the inhibition in assay [1] was 5.4% (inactive); in assay [3] it was 12.5% (inactive); in assay [7], -16.8% (inactive); in assay [8] it was 89.1% (active). In addition, the inhibition of aggregation in assay [2] is -14.8% (inactive). The results for the nuclei count in assay [2] and in assay [3] were 108% and 114%, respectively. Further, the fluorescence slope in assay [4] is -0.463 (inactive); in assay [6] it was 0.00645 (inactive). Also, the NADPH fluorescence slope in assay [5] is 2.3e-05 (inactive).
For `CCCc1cc(=O)n2[nH]cnc2n1`, the cell count in assay [1] was determined as 285. The inhibition in assay [1] was 11.4% (inactive); in assay [3], -11.2% (inactive); in assay [7], 11% (inactive); in assay [8], 19.9% (inactive). The inhibition of aggregation in assay [2] was -16% (inactive). For the same compound, the nuclei count was determined as 80% in assay [2] and 101% in assay [3]. For the same compound, the figures for the fluorescence slope in assay [4] and in assay [6] were -0.285 (inactive) and 0.00663 (inactive), respectively. The NADPH fluorescence slope in assay [5] was -1.5e-05 (inactive).
`COc1ccccc1NC(=O)c1ccc(NC(=O)CSc2nnnn2C)cc1`: in assay [1], the cell count stood at 253. Also, the inhibition in assay [1] is -3.2% (inactive); in assay [3], -63% (inactive); in assay [7], 12.1% (inactive); in assay [8] it was 25.6% (inactive). The inhibition of aggregation in assay [2] was -0.5% (inactive). Besides, the nuclei count in assay [2] stood at 85.1%; in assay [3], 100%. Further, the figures for the fluorescence slope in assay [4] and in assay [6] were -0.385 (inactive) and 0.00533 (inactive), respectively. In addition, the NADPH fluorescence slope in assay [5] is -7.2e-05 (inactive).
With `N#CCSCC(=O)Nc1ccc(F)cc1`, in assay [1], the cell count worked out at 511. The inhibition in assay [1] is 4.1% (inactive); in assay [3] it was 10.5% (inactive); in assay [7] it was 13.5% (inactive); in assay [8], 26.3% (inactive). In addition, the inhibition of aggregation in assay [2] is -5.3% (inactive). The nuclei count in assay [2] is 108%; in assay [3], 99.2%. Further, the fluorescence slope in assay [4] was -0.462 (inactive); in assay [6], 0.00474 (inactive). The NADPH fluorescence slope in assay [5] is -5.6e-05 (inactive).
For the compound `CCCn1nnnc1SCC(=O)c1ccc2c(c1)OCCO2`, in assay [1], the cell count came to 571. In addition, the inhibition in assay [1] was 2.6% (inactive); in assay [3] it was 34% (inactive); in assay [7], -31.3% (inactive); in assay [8], -69.8% (inactive). In addition, in assay [2], the inhibition of aggregation was -22.6% (inactive). The nuclei count in assay [2] amounted to 120%; in assay [3] it was 101%. For the same compound, the results for the fluorescence slope in assay [4] and in assay [6] were -0.441 (inactive) and 0.00722 (inactive), respectively. Moreover, in assay [5], the NADPH fluorescence slope was 0.000111 (inactive).
`CCNC(=O)CC1C(=O)N(c2ccccc2)C(=O)N1Cc1ccc(OC)cc1` (stereo not given): the cell count in assay [1] was 442. Further, the inhibition in assay [1] is 5.9% (inactive); in assay [3], -289% (inactive); in assay [7] it was 14.5% (inactive); in assay [8] it was 21.8% (inactive). Further, in assay [2], the inhibition of aggregation is -1.6% (inactive). Besides, the nuclei count amounted to 69.1% in assay [2] and 92.6% in assay [3]. Further, the values for the fluorescence slope in assay [4] and in assay [6] were -0.567 (inactive) and 0.00553 (inactive), respectively. Besides, in assay [5], the NADPH fluorescence slope was 2e-05 (inactive).
For `COc1ccc2nc(NC(=O)C(NS(=O)(=O)c3cccs3)C(C)C)sc2c1` (stereo not given), the cell count in assay [1] was 365. The inhibition in assay [1] was 0.9% (inactive); in assay [3], -222% (inactive); in assay [7] it was 17.4% (inactive); in assay [8] it was 21% (inactive). Moreover, the inhibition of aggregation in assay [2] was -16.1% (inactive). The nuclei count in assay [2] stood at 97.8%; in assay [3], 104%. Further, the fluorescence slope in assay [4] is -0.532 (inactive); in assay [6] it was 0.00546 (inactive). Besides, the NADPH fluorescence slope in assay [5] is 1.5e-05 (inactive).
As to `Cc1cc(C)c2c(N)c(C(=O)N3CCN(c4ncccn4)CC3)sc2n1`, the cell count in assay [1] is 663. For the same compound, the inhibition in assay [1] was -9.1% (inactive); in assay [3], -10.2% (inactive); in assay [7], -3.01% (inactive); in assay [8], -25.1% (inactive). Further, the inhibition of aggregation in assay [2] was 5.1% (inactive). Moreover, the nuclei count in assay [2] came out at 69.4%; in assay [3] it was 101%. Further, the fluorescence slope was -0.559 (inactive) in assay [4] and 0.00421 (inactive) in assay [6]. Also, the NADPH fluorescence slope in assay [5] was -1.8e-05 (inactive).

The values are drawn from PubChem BioAssay.
